Experimental data published in ChEMBL document CHEMBL5634203, “A Tiny Pocket Packs a Punch: Leveraging Pyridones for the Discovery of CNS-Penetrant Aza-indazole IRAK4 Inhibitors” (ACS Med Chem Lett, 2024).
Converted amounts (≈) assume the structure as drawn.

How the values were obtained:
[1] = Lipophilicity, log D of the compound at pH 7.4; assay type: physicochemical; settings: buffer
[2] = Kinetic solubility of compound in DMSO at pH 6.8 incubated for 24 hrs; assay type: physicochemical; settings: read-out: Kinetic_solubility
Method in brief: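 Kinetic solubility assay at pH 6.8. Arithmetic mean of at least two experiments.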

[3] = Intrinsic clearance in human liver microsomes; assay type: ADME, Microsome; settings: read-out: CLH
Method in brief: (§1)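 Intrinsic clearance measured in human liver microsomes and in human hepatocytes and reported as scaled values. Arithmetic mean of at least two experiments.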

[4] = Intrinsic clearance in human hepatocytes; assay type: ADME, cell-based, Hepatocyte; method in brief: as §1
[5] = Unbound brain-to-plasma concentration ratio in Sprague-Dawley rat brain at 1 mg/kg, iv by LC-MS/MS analysis; assay type: ADME, organism-based; settings: read-out: K(p,uu,brain)
Method in brief: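 Male Sprague Dawley rats dosed by infusion as a cassette. Total drug measured in brain (Cb) and plasma (Cp). Kpu,u calculated as (Cb×Fub)/(Cp×Fup), using the unbound fractions in brain and in plasma.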

[6] = Clearance in Sprague-Dawley rat measured for 4 hrs by LC-MS/MS analysis; assay type: ADME; settings: in vivo
Method in brief: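 Male Sprague Dawley rats dosed by infusion. Clearance measured during the cassette Kpu,u procedure.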

[7] = Plasma protein binding in rat assessed as unbound fraction; assay type: ADME, cell-free
[8] = Plasma protein binding in human assessed as unbound fraction; assay type: ADME, cell-free
Mus musculus [9] = assay: Anti-inflammatory activity in po dosed C57BL/6 mouse assessed reduction in LPS-induced IL-1beta level in plasma preincubated with compound for 60 mins followed by LPS-induction and measured after 90 mins by ELISA analysis; assay type: functional, organism-based; settings: dose 10-100 mg/kg, time 150.0 min
Method in brief: (§2)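 Mice dosed orally with vehicle (0 mpk) or 10, 30 or 100 mpk, 60 min before intraperitoneal LPS. Cytokine levels and free drug concentration in plasma and brain taken 90 min after LPS. Each dose group compared by one-way ANOVA with the vehicle group given i.p. LPS.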

Mus musculus [10] = assay: Anti-inflammatory activity in po dosed C57BL/6 mouse assessed reduction in LPS-induced TNFalpha level in plasma preincubated with compound for 60 mins followed by LPS-induction and measured after 90 mins by ELISA analysis; assay type: functional, organism-based; settings: dose 10-100 mg/kg, time 150.0 min; method in brief: as §2
Mus musculus [11] = assay: Anti-inflammatory activity in po dosed C57BL/6 mouse assessed reduction in LPS-induced MCP-1 level in plasma preincubated with compound for 60 mins followed by LPS-induction and measured after 90 mins by ELISA analysis; assay type: functional, organism-based; settings: dose 10-100 mg/kg, time 150.0 min; method in brief: as §2
Mus musculus [12] = assay: Anti-inflammatory activity in po dosed C57BL/6 mouse assessed reduction in LPS-induced KC-GRO level in plasma preincubated with compound for 60 mins followed by LPS-induction and measured after 90 mins by ELISA analysis; assay type: functional, organism-based; settings: dose 10-100 mg/kg, time 150.0 min; method in brief: as §2
Mus musculus [13] = assay: Anti-inflammatory activity in po dosed C57BL/6 mouse assessed reduction in LPS-induced IL-6 level in plasma preincubated with compound for 60 mins followed by LPS-induction and measured after 90 mins by ELISA analysis; assay type: functional, organism-based; settings: dose 10-100 mg/kg, time 150.0 min; method in brief: as §2
Mus musculus [14] = assay: Anti-inflammatory activity in po dosed C57BL/6 mouse assessed reduction in LPS-induced IL-1beta level in brain preincubated with compound for 60 mins followed by LPS-induction and measured after 90 mins by ELISA analysis; assay type: functional, organism-based; settings: dose 10-100 mg/kg, time 150.0 min; method in brief: as §2
Mus musculus [15] = assay: Anti-inflammatory activity in po dosed C57BL/6 mouse assessed reduction in LPS-induced TNFalpha level in brain preincubated with compound for 60 mins followed by LPS-induction and measured after 90 mins by ELISA analysis; assay type: functional, organism-based; settings: dose 10-100 mg/kg, time 150.0 min; method in brief: as §2
Mus musculus [16] = assay: Anti-inflammatory activity in po dosed C57BL/6 mouse assessed reduction in LPS-induced MCP-1 level in brain preincubated with compound for 60 mins followed by LPS-induction and measured after 90 mins by ELISA analysis; assay type: functional, organism-based; settings: dose 10-100 mg/kg, time 150.0 min; method in brief: as §2
Mus musculus [17] = assay: Anti-inflammatory activity in po dosed C57BL/6 mouse assessed reduction in LPS-induced KC-GRO level in brain preincubated with compound for 60 mins followed by LPS-induction and measured after 90 mins by ELISA analysis; assay type: functional, organism-based; settings: dose 10-100 mg/kg, time 150.0 min; method in brief: as §2
Mus musculus [18] = assay: Anti-inflammatory activity in po dosed C57BL/6 mouse assessed reduction in LPS-induced IL-6 level in brain preincubated with compound for 60 mins followed by LPS-induction and measured after 90 mins by ELISA analysis; assay type: functional, organism-based; settings: dose 10-100 mg/kg, time 150.0 min; method in brief: as §2
Mus musculus [19] = assay: Anti-inflammatory activity in po dosed C57BL/6 mouse assessed increase in LPS-induced IL-10 level in plasma preincubated with compound for 60 mins followed by LPS-induction and measured after 90 mins by ELISA analysis; settings: dose 10-100 mg/kg, time 150.0 min

Row | Structure (SMILES) | logD [1] | solubility kinetic at 24 h [2] [µg/mL] | microsomal CLint [3] [µL/min/mg] | CLH [4] [µL/min/mg] | Kp uu [5] | clearance [6] [mL/min/kg] | fraction unbound [7] | fraction unbound [8] | Activity (Mus musculus [9]) | Activity (Mus musculus [10]) | Activity (Mus musculus [11]) | Activity (Mus musculus [12]) | Activity (Mus musculus [13]) | Activity (Mus musculus [14]) | Activity (Mus musculus [15]) | Activity (Mus musculus [16]) | Activity (Mus musculus [17]) | Activity (Mus musculus [18]) | Activity (Mus musculus [19])
1 | CC(C)Oc1nc2nn(C34COC(C)(C3)C4)cc2cc1C(=O)Nc1cccn([C@H]2C[C@H]2F)c1=O | 2.54 | 25 (≈ 53.5 µM) | < 5.3 | 3 | 0.7 | 43 | 0.0718 | 0.0594 |  |  |  |  |  |  |  |  |  |  | 
2 | CC(C)Oc1nc2nn(C34COC(C)(C3)C4)cc2cc1C(=O)Nc1cccn([C@@H]2C[C@@H]2F)c1=O | 2.61 | 6.6 (≈ 14.1 µM) | < 5.3 | 3.3 |  |  | 0.083 | 0.0127 |  |  |  |  |  |  |  |  |  |  | 
3 | CC(C)Oc1cc2nn(C34COC(C)(C3)C4)cc2cc1C(=O)Nc1cccn([C@H]2C[C@H]2F)c1=O | 2.74 | 56 (≈ 120 µM) | < 5.3 | 3.8 |  |  | 0.047 | 0.0232 |  |  |  |  |  |  |  |  |  |  | 
4 | CC(C)Oc1cc2nn(C34COC(C)(C3)C4)cc2cc1C(=O)Nc1cccn(C)c1=O | 2.16 | 58 (≈ 137 µM) | 7.07 | 3.43 | 1 | 11.2 |  |  | Dose-Dependent Effect | Dose-Dependent Effect | Dose-Dependent Effect | Dose-Dependent Effect | Dose-Dependent Effect | Dose-Dependent Effect | Dose-Dependent Effect | Dose-Dependent Effect | Dose-Dependent Effect | Dose-Dependent Effect | Dose-Dependent Effect
